Assay [1] can be described thus: inhibitors of TNFa-induced NFkB p65 translocation, primary screen, imaging, HUVEC, MLSMR starter and 10KST1 sets (AID 438;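 active = inhibition above 20% together with a positive visual image hit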;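 note: compound added about 3h40 before a 20 min TNFalpha stimulation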;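 for inhibition: signal is the nuclear over cytoplasmic p65 intensity ratio per well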). The following applies: HUVEC TNFa-induced p65 nuclear translocation; cell count: measured here: nuclei count (cytotoxicity indicator), at 2.08 µM; inhibition: at 2 µM, stronger effect = higher value, 0% TNFa-plus-vehicle, 100% no-TNFa wells.
Assay [2] in a line: inhibitors of E-selectin induction by TNFa, primary screen, imaging, HUVEC, immunofluorescence, MLSMR starter and 10KST1 sets (AID 487;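 active = visually confirmed hit in the image check and inhibition above 20%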;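 for inhibition: signal is fraction of cell area covered by stained E-selectin grains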;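 for nuclei count: 100% = median nuclei count of all wells on the same plate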). Conditions: HUVEC TNFalpha-induced E-selectin immunofluorescence imaging, at 2 µM; inhibition: stronger effect = higher value; nuclei count: measured here: cell number, toxicity.
The nature of assay [3]: DUSP6 inhibitors restoring Erk phosphorylation by chemical complementation, primary imaging in DUSP6-transfected HeLa (AID 609;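 active = compounds giving at least 50% inhibition in the cell-based MKP-3 phosphatase rescue imaging test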;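 for inhibition: phospho-Erk level distribution per well compared with pooled transfected vehicle control wells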). Conditions: HeLa MKP-3 transfected, phospho-Erk imaging KS statistic, at 10 µM, cells stimulated with TPA for 15 min.
The target in assay [4] is Dual specificity protein phosphatase 6 (Homo sapiens) (UniProt Q16828). The description is as above. Conditions: HeLa MKP-3 transfected, phospho-Erk imaging KS statistic; at 10 µM; stronger effect = higher value; cells stimulated with TPA for 15 min.
Assay [5] addresses Voltage-gated potassium channel subunit beta-2 (Rattus norvegicus) (UniProt P62483). The assay is described as follows: KvBeta enzyme negative modulators, primary screen, biochemical, NADPH fluorescence (AID 622;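 active = fluorescence slope higher than the sample average by over 3 SD, cut at about -0.22 in these data, passing the limit was not always enough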;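 note: slope of raw intensity against log time taken from 70 to 1610 s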). Conditions: recombinant KvBeta, 4-cyanobenzaldehyde reduction, at 10 µM, stronger effect = higher value.
Assay [6] shares this target. The assay is described as follows: KvBeta positive modulators, primary screen, biochemical, NADPH fluorescence (AID 623;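 active = NADPH fluorescence slope more negative than the mean of all samples by about 3 SD, 99.7% confidence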;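 note: fluorescence intensity change per second fitted from 20 to 320 s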). The following applies: Recombinant KvBeta, NADPH fluorescence decrease slope, 10 min; at 10 µM; stronger effect = lower value.
In assay [7] the target is Muscarinic acetylcholine receptor M4 (Homo sapiens) (UniProt P08173). The assay is described as follows: compounds altering M4/GIRK thallium flux, either direction, primary screen, M4 allosteric agonist project, cell-based, HEK293 M4/GIRK, BTC-AM (AID 625).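 Note: thallium influx through GIRK channels coupled to M4 in HEK293 cells with BTC-AM dye.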 The following applies: at 10 µM, actives lie on both sides. The gist of the method: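 Material: HEK293 cells with M4 receptor and GIRK channels; Times: cells overnight at 37 °C, BTC-AM loading 1 h, reads 2 min total; Technique: kinetic BTC-AM fluorescence sampled at 1 Hz, 10 s pre-addition baseline; Read-out basis: slope over 15–24 s of trace normalized to starting intensity; Controls: carbachol positive, DMSO negative.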

Assay [8] in a line: inhibitors of larval lipid processing in zebrafish, primary screen, whole organism, PED6 fluorescence, gall bladder and intestine (AID 686;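 active = a full or partial loss of lipid-probe fluorescence in the fish gall bladder, intestine or both, judged by eye; inactive = no fluorescence loss, or compound toxic to the fish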;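 note: larvae 5 to 7 days old with five fish per well; signal comes from phospholipase A2 cleavage of quenched PED6 carried via bile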). Conditions: Zebrafish larvae PED6 lipid processing, fluorescence scoring; screened at 20 µM (by protocol). The essentials: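 Incubation: overnight exposure of larvae to compound plus PED6 / Test system: live zebrafish larvae aged 5-7 days, whole organism / Amount: 5 larvae per well / Read-out basis: visual per-well fluorescence inhibition score / Signal: visual fluorescence microscopy scoring of gall bladder, gut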

A short description of assay [9]: inhibitors of Chlamydomonas gravitaxis, primary screen, whole organism, Chlamydomonas reinhardtii, WT vs cilia-less mutant, absorbance, 96-well (AID 463189;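 active = inhibition at or above 50% relative to wild type and mutant plate controls; inactive = inhibition below 50%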;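 note: 0% = wild type cc124 cells in DMSO and 100% = ciliumless bld1 mutant cells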). Conditions: OD600 absorbance, 2 days, at 10 µM, stronger effect = higher value.
The mark [10] stands for this setting: measured here: cell density z-score.
Where [11] appears, read: measured here: nuclear c-Myc green intensity z-score.
Setting [12] is: measured here: nuclear pErk red intensity z-score, stronger effect = higher value.

Active and inactive are the calls of the source.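 Rule for the calls, unless noted: active = fluorescence slope after compound addition differing from the mean of all tested samples at 99.7% confidence, mostly higher but some lower; inactive = the rest.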

Sequence of Voltage-gated potassium channel subunit beta-2 (Rattus norvegicus) (P62483 whole entry, looked up): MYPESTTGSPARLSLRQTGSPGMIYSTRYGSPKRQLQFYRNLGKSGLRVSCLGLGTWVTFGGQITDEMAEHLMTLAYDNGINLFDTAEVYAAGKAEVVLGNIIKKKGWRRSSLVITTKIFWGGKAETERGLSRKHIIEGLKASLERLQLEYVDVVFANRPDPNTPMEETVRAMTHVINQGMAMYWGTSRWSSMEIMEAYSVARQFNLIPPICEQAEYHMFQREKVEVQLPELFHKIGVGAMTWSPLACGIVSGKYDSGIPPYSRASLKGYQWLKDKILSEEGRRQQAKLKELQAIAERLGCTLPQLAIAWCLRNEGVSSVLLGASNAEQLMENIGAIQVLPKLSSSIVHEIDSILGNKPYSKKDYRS
Sequence of Dual specificity protein phosphatase 6 (Homo sapiens) (Q16828 whole entry, looked up): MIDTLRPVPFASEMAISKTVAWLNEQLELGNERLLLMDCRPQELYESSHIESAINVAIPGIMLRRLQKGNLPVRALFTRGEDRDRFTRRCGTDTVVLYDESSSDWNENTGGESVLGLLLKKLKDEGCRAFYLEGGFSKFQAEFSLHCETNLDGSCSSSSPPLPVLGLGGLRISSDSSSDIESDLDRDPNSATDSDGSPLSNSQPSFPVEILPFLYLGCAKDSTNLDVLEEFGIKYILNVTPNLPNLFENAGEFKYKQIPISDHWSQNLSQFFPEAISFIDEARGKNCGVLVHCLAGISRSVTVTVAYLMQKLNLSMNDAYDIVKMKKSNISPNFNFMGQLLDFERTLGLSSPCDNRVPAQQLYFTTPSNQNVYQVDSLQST
Sequence of Muscarinic acetylcholine receptor M4 (Homo sapiens) (P08173 whole entry, looked up): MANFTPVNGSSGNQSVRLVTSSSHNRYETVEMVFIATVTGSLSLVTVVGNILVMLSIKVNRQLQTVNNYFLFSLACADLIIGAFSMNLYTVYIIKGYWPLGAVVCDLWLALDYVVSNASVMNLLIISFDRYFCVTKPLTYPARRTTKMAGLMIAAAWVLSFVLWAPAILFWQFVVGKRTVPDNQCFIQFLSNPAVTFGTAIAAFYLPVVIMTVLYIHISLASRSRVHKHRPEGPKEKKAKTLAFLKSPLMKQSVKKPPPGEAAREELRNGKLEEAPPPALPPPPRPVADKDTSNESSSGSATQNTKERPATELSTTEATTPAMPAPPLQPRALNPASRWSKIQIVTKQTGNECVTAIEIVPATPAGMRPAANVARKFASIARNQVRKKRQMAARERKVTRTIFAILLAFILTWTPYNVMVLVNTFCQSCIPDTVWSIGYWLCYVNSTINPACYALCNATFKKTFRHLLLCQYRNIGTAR

As a reminder, the inhibition is the change of the read-out against control, counted positive when it falls. For the molecule `CCCCc1[nH]c(=O)c(C#N)c2c1CSC(C)(C)C2`, the cell count in [1] stood at 551. The inhibition is 0.5% (inactive) in [1], -122% (inactive) in [2], 17.4% (inactive) in assay [4] and 0.152% (inactive) in assay [9]. For the same molecule, the nuclei count in assay [2] worked out at 132%. Moreover, the z-score in [3] (setting [10]) was 0.749; in assay [3] (setting [11]), 0.642; in assay [3] (setting [12]), -1.4. Further, the fluorescence slope in [5] is -0.482 (inactive); in [7], 0.00497 (inactive). Besides, the NADPH fluorescence slope in [6] was -0.000112 (inactive). Further, in assay [8], the molecule was classed as inactive.

Consider `CC(C)c1[nH]c(=O)c(C#N)c2c1CSC(C)(C)C2`, for which, in [1], the cell count was 507. The inhibition in assay [1] was -14% (inactive); in [2], 4% (inactive); in assay [4], 5.35% (inactive); in assay [9], 14% (inactive). The molecule also had a nuclei count in assay [2] of 89.3%. For the same molecule, the figures for the z-score in [3] (setting [10]), in assay [3] (setting [11]) and in [3] (setting [12]) were 0.147, 0.162 and -0.0562, respectively. The results for the fluorescence slope in [5] and in assay [7] were -0.428 (inactive) and 0.0036 (inactive), respectively. Also, in [6], the NADPH fluorescence slope was 3.3e-05 (inactive). The result in [8] was inactive.

For `O=C(O)CCc1nn2cc(-c3ccccc3)nc2[nH]c1=O`, the cell count in [1] was 580. Besides, the inhibition in assay [1] was 3% (inactive); in [2], -147% (inactive); in assay [4] it was -7.93% (inactive); in [9] it was -5.8% (inactive). For the same molecule, in [2], the nuclei count was determined as 170%. For the same molecule, the values for the z-score in [3] (setting [10]), in assay [3] (setting [11]) and in assay [3] (setting [12]) were 0.555, -0.659 and -0.476, respectively. Moreover, the fluorescence slope in assay [5] is -0.00517 (active); in [7], 0.00553 (inactive). In addition, the NADPH fluorescence slope in assay [6] was 2.1e-06 (inactive). The outcome in assay [8] was inactive.

For `CCCC(C)n1[nH]c(=O)cc1N` (centres undefined), the cell count in assay [1] was determined as 395. Moreover, the inhibition was -2.2% (inactive) in [1], -101% (inactive) in assay [2], 30.7% (inactive) in assay [4] and 27.7% (inactive) in assay [9]. In addition, the nuclei count in assay [2] was found to be 137%. In addition, the figures for the z-score in assay [3] (setting [10]), in assay [3] (setting [11]) and in [3] (setting [12]) were 1.2, -1.78 and -0.211, respectively. For the same molecule, the figures for the fluorescence slope in assay [5] and in assay [7] were -0.46 (inactive) and 0.00418 (inactive), respectively. The NADPH fluorescence slope in assay [6] is -0.000101 (inactive). Also, the molecule was called inactive in assay [8].

For the molecule `CC(=O)NCC(=O)OCN1C(=O)c2ccccc2C1=O`, the cell count in assay [1] was 520. The inhibition in assay [1] was -8.8% (inactive); in assay [2] it was -105% (inactive); in assay [4] it was 15.9% (inactive); in assay [9] it was 20% (inactive). The molecule also came in with a nuclei count in assay [2] of 154%. Besides, the figures for the z-score in assay [3] (setting [10]), in assay [3] (setting [11]) and in assay [3] (setting [12]) were 0.466, -1.64 and -0.405, respectively. Also, the fluorescence slope was -0.376 (inactive) in [5] and 0.00573 (inactive) in assay [7]. The NADPH fluorescence slope in assay [6] is 7.5e-06 (inactive). In addition, the outcome in assay [8] was inactive.

`COCc1[nH]nc2c1C(c1sccc1C)C(C#N)=C(N)O2` (centres undefined): the cell count in assay [1] is 569. The inhibition is -7.1% (inactive) in assay [1], -22.2% (inactive) in [2], 8.31% (inactive) in assay [4] and 0.653% (inactive) in assay [9]. The molecule further had a nuclei count in assay [2] of 170%. Besides, the z-score in assay [3] (setting [10]) is 1.09; in [3] (setting [11]), -0.767; in assay [3] (setting [12]), 0.181. The figures for the fluorescence slope in assay [5] and in assay [7] were -0.488 (inactive) and 0.00573 (inactive), respectively. Besides, in assay [6], the NADPH fluorescence slope was -2.8e-05 (inactive). For the same molecule, the call in [8] was inactive.

For `Cc1ccc(Oc2nc3c(c(=O)n(Cc4ccccc4F)c(=O)n3C)n2C)cc1`, in [1], the cell count came to 749. Moreover, the inhibition is 2.1% (inactive) in assay [1], -74.9% (inactive) in assay [2], 19.8% (inactive) in assay [4] and 11.6% (inactive) in assay [9]. This molecule also returned a nuclei count in [2] of 156%. Further, the z-score was 0.256 in assay [3] (setting [10]), -1.95 in assay [3] (setting [11]) and -0.363 in assay [3] (setting [12]). Moreover, the figures for the fluorescence slope in [5] and in [7] were -0.508 (inactive) and 0.00827 (inactive), respectively. For the same molecule, the NADPH fluorescence slope in assay [6] was -3.8e-05 (inactive). For the same molecule, in assay [8], the call was inactive.

As for `CCOC(=O)Oc1ccc2c(c1)C(C)=CC(C)(C)N2C(=O)OCC`, in [1], the cell count was 618. Further, the inhibition in assay [1] is 2.2% (inactive); in assay [2], -42% (inactive); in assay [4], -13.3% (inactive); in assay [9] it was -7.72% (inactive). The nuclei count in assay [2] came to 115%. In addition, the z-score came to 1.01 in assay [3] (setting [10]), 0.72 in assay [3] (setting [11]) and 0.465 in assay [3] (setting [12]). The fluorescence slope in assay [5] is -0.433 (inactive); in [7] it was 0.00572 (inactive). Further, in assay [6], the NADPH fluorescence slope was -4.7e-05 (inactive). The molecule was classed as inactive in [8].

`COc1ccc2c(c1OC)C(=O)OC2c1c(O)nc(SC)n(-c2ccccc2)c1=O` (centres undefined): the cell count in assay [1] was 494. Further, the inhibition was 4.1% (inactive) in assay [1], -192% (inactive) in assay [2], 29.7% (inactive) in [4] and -18.2% (inactive) in assay [9]. This molecule also yielded a nuclei count in assay [2] of 115%. Also, the z-score in assay [3] (setting [10]) was 1.24; in assay [3] (setting [11]) it was 1.53; in assay [3] (setting [12]), -0.802. Also, the results for the fluorescence slope in assay [5] and in [7] were -0.39 (inactive) and 0.00866 (inactive), respectively. In [6], the NADPH fluorescence slope was -6.5e-05 (inactive). Moreover, in [8], the molecule was classed as inactive.

`COC(=O)C(NC(=O)c1ccccc1)(Nc1nc(C)cs1)C(F)(F)F` (centres undefined): in assay [1], the cell count amounted to 687. Further, the inhibition is -8.5% (inactive) in [1], -24.1% (inactive) in assay [2], 10.9% (inactive) in [4] and 11.6% (inactive) in [9]. The molecule also had a nuclei count in assay [2] of 152%. Besides, the results for the z-score in assay [3] (setting [10]), in assay [3] (setting [11]) and in [3] (setting [12]) were -0.446, -1.08 and 0.594, respectively. Besides, the fluorescence slope in assay [5] is -0.481 (inactive); in assay [7], 0.00439 (inactive). Moreover, in assay [6], the NADPH fluorescence slope was -3.9e-05 (inactive). For the same molecule, the molecule was called inactive in assay [8].

As for `COCCCNc1nc2c(c(=O)[nH]c(=O)n2C)n1CC(O)COc1ccccc1` (centres undefined), the cell count in assay [1] came out at 379. For the same molecule, the inhibition in assay [1] was 6.8% (inactive); in [2], -63.3% (inactive); in assay [4] it was -0.608% (inactive); in [9], 23.4% (inactive). The nuclei count in assay [2] stood at 128%. Besides, the values for the z-score in assay [3] (setting [10]), in assay [3] (setting [11]) and in assay [3] (setting [12]) were -0.311, -0.833 and 1.79, respectively. In addition, the figures for the fluorescence slope in assay [5] and in assay [7] were -0.444 (inactive) and 0.00457 (inactive), respectively. The NADPH fluorescence slope in assay [6] was -7.9e-05 (inactive). Besides, the call in [8] was inactive.

`CCSc1nnc(NC(=O)C(C)(C(F)(F)F)C(F)(F)F)s1`: the cell count in [1] was 664. Besides, the inhibition was -10.9% (inactive) in [1], -107% (inactive) in assay [2], 1.9e-07% (inactive) in assay [4] and 2.14% (inactive) in assay [9]. Moreover, the nuclei count in assay [2] came to 183%. The z-score in assay [3] (setting [10]) is -1.16; in [3] (setting [11]), 0.962; in assay [3] (setting [12]), -1.02. In addition, the results for the fluorescence slope in assay [5] and in assay [7] were -0.49 (inactive) and 0.00486 (inactive), respectively. For the same molecule, the NADPH fluorescence slope in [6] is -6.3e-05 (inactive). Besides, the molecule was called inactive in assay [8].

On to `O=C(c1ccc(-n2cnnn2)cc1)N1CCOCC1`, for which the cell count in assay [1] was 670. The inhibition in assay [1] is -3.5% (inactive); in assay [2], 18.9% (inactive); in assay [4], 4.72% (inactive); in assay [9], -1.94% (inactive). In assay [2], this molecule gave a nuclei count of 171%. Also, the figures for the z-score in [3] (setting [10]), in [3] (setting [11]) and in assay [3] (setting [12]) were 0.439, -0.115 and 0.866, respectively. In addition, the figures for the fluorescence slope in assay [5] and in [7] were -0.492 (inactive) and 0.00579 (inactive), respectively. In assay [6], the NADPH fluorescence slope was -4.1e-05 (inactive). In addition, the outcome in assay [8] was inactive.

Values taken from PubChem BioAssay.
